The source of these data is the array DNA melting data of Ke et al. (doi:10.1101/2024.01.08.574731).

The nature of data set [1]: melting temperature; fluorescence melt of hairpins on a sequencing array, two-state fit, raised by 9.35 °C to match UV melts. The following applies: sodium 0.088 M. Put shortly:
(§1)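 Melting temperature and folding enthalpy were derived from bootstrapped two-state fits. The fitted temperatures were raised by 9.35 °C to agree with UV melts, and four replicates were combined by inverse variance. The underlying data were Cy3 fluorescence images of library hairpins, with annealed Cy3 and quencher oligos, on a sequenced MiSeq flow cell in 50 mM Na-HEPES pH 8.0, 25 mM NaCl, taken in 2.5 °C steps up to 60 °C, normalised to pre-quench Cy3 and to control constructs.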

A short description of data set [2]: folding enthalpy; higher = less favourable; fluorescence melt of hairpins on a sequencing array, two-state fit. The following applies: sodium 0.088 M. Put shortly:
as §1

Consider GATCTTCTTCAAGATC ((((((....)))))), for which the Tm in data set [1] turned out to be 43.5 °C. Also, the folding enthalpy in data set [2] was -116 kJ/mol.
For GTAACAGGAAACTGTTGC (.(((((....))))).), in that order: 45.3 °C and -102 kJ/mol.
Regarding GAATACGAAAGTATTTC ((((((....))).))), the Tm in data set [1] was determined as 38.3 °C. Besides, in data set [2], the folding enthalpy is -66.1 kJ/mol.
For GCTGAGGGAAACCTCAGC (((((((....))))))), in that order: 69.2 °C and -189 kJ/mol.
Taken in the same sequence, the figures for GACCTAGGAAACTAGGCC (.(((((....))))).) were 39.5 °C and -80.9 kJ/mol.
Taken in the same sequence, the figures for GATCGCGCCGGCGATC ((((((....)))))) were 68.2 °C and -106 kJ/mol.
For GTGAATGGAAACACTCAC ((((.((....)).)))), the Tm in data set [1] was 34.4 °C. The folding enthalpy in data set [2] was -103 kJ/mol.
As to GTACATCGAAAGATCTAC (((.(((....))).))), the Tm in data set [1] is 25.1 °C. For the same sequence, the folding enthalpy in data set [2] was -42.8 kJ/mol.
In the case of GATCCGATGACGGATC ((((((....)))))), the Tm in data set [1] came to 58.2 °C. Further, the folding enthalpy in data set [2] was -148 kJ/mol.
For GTGGAGGGAAACCTCCGC (.(((((....))))).), in that order: 56.2 °C and -157 kJ/mol.
For GATCATTTGATGATC ((((((...)))))), in that order: 46.6 °C and -160 kJ/mol.
On to GGGATTGGAAACGATCCC (((((.(....).))))), for which the Tm in data set [1] is 51.9 °C. The folding enthalpy in data set [2] is -183 kJ/mol.
Taken in the same sequence, the figures for GATCCGTCATCGGATC ((((((....)))))) were 59.3 °C and -163 kJ/mol.
For GTGATTCGAAAGAAGCAC (((.(((....))).))), in that order: 56.5 °C and -184 kJ/mol.
Consider GCGGAATACCGC ((((....)))), for which the Tm in data set [1] was 54.2 °C. For the same sequence, in data set [2], the folding enthalpy was -91.6 kJ/mol.
Turning to GATCCGTCTGCGGATC ((((((....)))))), in data set [1], the Tm was 61.1 °C. Besides, the folding enthalpy in data set [2] was -186 kJ/mol.
Taken in the same sequence, the figures for GATCAGATCACTGATC ((((((....)))))) were 49.9 °C and -120 kJ/mol.
Take GATCAGTTCCTGATC ((((((...)))))): the Tm in data set [1] was 50.9 °C. Besides, the folding enthalpy in data set [2] was -180 kJ/mol.
Taken in the same sequence, the figures for GACGCTACGAAAGTAGTC (((..(((....)))))) were 35.9 °C and -55.1 kJ/mol.
For AGTTAGAAATAACT (((((....))))), in that order: 25.8 °C and -41 kJ/mol.
For GCCTTGCGAAAGCCTGGC (((..((....))..))), the Tm in data set [1] was 53.9 °C. Besides, in data set [2], the folding enthalpy is -78.1 kJ/mol.
For GAGACCGGAAACGATCTC ((((.((....)).)))), in that order: 42 °C and -134 kJ/mol.
For GCGGTGACCCGC ((((....)))), in that order: 55.3 °C and -96.7 kJ/mol.
Taken in the same sequence, the figures for GCCAAGGGAAACCTTAGC ((.((((....)))).)) were 33.2 °C and -80.7 kJ/mol.
Consider GATTTGCCGAAAGGCATC (((..(((....)))))), for which the Tm in data set [1] was determined as 21.9 °C. Further, the folding enthalpy in data set [2] is -24.3 kJ/mol.
For GCTGGGGGAAACCTCAGC ((((.((....)).)))), in that order: 54.6 °C and -188 kJ/mol.
Taken in the same sequence, the figures for GATCGTGAGAACGATC ((((((....)))))) were 59.3 °C and -132 kJ/mol.
On to GATCATATTCATGATC ((((((....)))))), for which the Tm in data set [1] came to 47.8 °C. Moreover, the folding enthalpy in data set [2] was -156 kJ/mol.
For GCGACCTGTCGC ((((....)))), in that order: 68.3 °C and -111 kJ/mol.
Consider GTGCAGCGAAAGCTCAC (((.(((....)))))), for which, in data set [1], the Tm turned out to be 50.8 °C. Further, the folding enthalpy in data set [2] is -113 kJ/mol.
Taken in the same sequence, the figures for GGTAAGACGAAAGTCACC (((..(((....)))))) were 39.3 °C and -67.8 kJ/mol.
Taken in the same sequence, the figures for GCTACCGGAAACGACAGC (((..((....))..))) were 27.5 °C and -65.9 kJ/mol.
Taken in the same sequence, the figures for GCCCGCGAAAGCGTGGGC ((((((....)))..))) were 68.6 °C and -104 kJ/mol.
Take GTACGCGAAAGCGCATAC ((((((....)))..))): the Tm in data set [1] is 22.5 °C. In addition, the folding enthalpy in data set [2] was -23.3 kJ/mol.
For GCTAACGAAAGTTTAAGC ((((((....)))..))), in that order: 35.5 °C and -79.4 kJ/mol.
GGCAGCGAAAGCTACGCC ((((((....)))..))): the Tm in data set [1] amounted to 53.5 °C. Further, the folding enthalpy in data set [2] is -85.9 kJ/mol.
Taken in the same sequence, the figures for GGGACCCCGAAAGGGCCC (((..(((....)))))) were 58.6 °C and -85 kJ/mol.
